Results as given in publication PMC6698915 (Cancer chemotherapy and pharmacology, 2015).
Entries after “also recorded” stand apart in the source; their conditions may differ.

Tests used:
[1] = tested on: patients with advanced solid tumors; assay: Adverse events; format: in vivo, human
advanced solid tumors = assay: Antitumor efficacy; format: in vivo, human
Summary of the method: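 Open-label single-centre 3+3 trial in advanced solid tumors. Oral PI3K-inhibitor test compound was given at 50, 80 or 100 mg/day continuously. […] Imaging after each even-numbered cycle; best response per RECIST. FFPE tumor PTEN IHC scored 0/1+/2+.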

[2] = Group 1 (n = 16 subjects), with carboplatin + paclitaxel q21 days
[3] = Group 2 (n = 14 subjects), with carboplatin + weekly paclitaxel q28 days
[4] = 25 patients measurable by RECIST, both groups

Nc1cc(C(F)(F)F)c(-c2cc(N3CCOCC3)nc(N3CCOCC3)n2)cn1 [buparlisib]
ALT and/or AST elevation, any grade [1, 2]: 9 (56) n (%) | ALT and/or AST elevation, ≥Grade 3 [1, 2]: 2 (13) n (%) | Alkaline phosphatase, increased, any grade [1, 2]: 14 (88) n (%) | Alkaline phosphatase, increased, ≥Grade 3 [1, 2]: 2 (13) n (%) | Alopecia, any grade [1, 2]: 14 (88) n (%) | Anemia, any grade [1, 2]: 13 (81) n (%) | Anemia, ≥Grade 3 [1, 2]: 2 (13) n (%) | Anorexia, any grade [1, 2]: 13 (81) n (%) | Anorexia, ≥Grade 3 [1, 2]: 1 (6) n (%) | Anxiety, any grade [1, 2]: 6 (38) n (%) | Anxiety, ≥Grade 3 [1, 2]: 0 n (%) | Arthralgia, any grade [1, 2]: 13 (81) n (%) | Arthralgia, ≥Grade 3 [1, 2]: 1 (6) n (%) | Constipation, any grade [1, 2]: 11 (69) n (%) | Constipation, ≥Grade 3 [1, 2]: 0 n (%) | Cough, any grade [1, 2]: 9 (56) n (%) | Cough, ≥Grade 3 [1, 2]: 0 n (%) | Depressed mood, any grade [1, 2]: 6 (38) n (%) | Depressed mood, ≥Grade 3 [1, 2]: 1 (6) n (%) | Diarrhea, any grade [1, 2]: 14 (88) n (%) | Diarrhea, ≥Grade 3 [1, 2]: 1 (6) n (%) | Dizziness, any grade [1, 2]: 10 (63) n (%) | Dizziness, ≥Grade 3 [1, 2]: 0 n (%) | Dyspnea, any grade [1, 2]: 11 (69) n (%) | Dyspnea, ≥Grade 3 [1, 2]: 0 n (%) | Fatigue, any grade [1, 2]: 14 (88) n (%) | Fatigue, ≥Grade 3 [1, 2]: 1 (6) n (%) | Hypercholesterolemia, any grade [1, 2]: 7 (44) n (%) | Hypercholesterolemia, ≥Grade 3 [1, 2]: 0 n (%) | Hyperglycemia, any grade [1, 2]: 15 (94) n (%) | Hyperglycemia, ≥Grade 3 [1, 2]: 2 (13) n (%) | Hypertension, any grade [1, 2]: 6 (38) n (%) | Hypertension, ≥Grade 3 [1, 2]: 0 n (%) | Hypertriglyceridemia, any grade [1, 2]: 7 (44) n (%) | Hypertriglyceridemia, ≥Grade 3 [1, 2]: 0 n (%) | Hypoalbuminemia, any grade [1, 2]: 14 (88) n (%) | Hypoalbuminemia, ≥Grade 3 [1, 2]: 0 n (%) | Hypocalcemia, any grade [1, 2]: 6 (38) n (%) | Hypocalcemia, ≥Grade 3 [1, 2]: 1 (6) n (%) | Hypomagnesemia, any grade [1, 2]: 10 (63) n (%) | Hypomagnesemia, ≥Grade 3 [1, 2]: 0 n (%) | Hyponatremia, any grade [1, 2]: 8 (50) n (%) | Hyponatremia, ≥Grade 3 [1, 2]: 3 (19) n (%) | Hypophosphatemia, any grade [1, 2]: 2 (13) n (%) | Hypophosphatemia, ≥Grade 3 [1, 2]: 2 (13) n (%) | INR, increased, any grade [1, 2]: 6 (38) n (%) | INR, increased, ≥Grade 3 [1, 2]: 0 n (%) | Leukopenia, any grade [1, 2]: 12 (75) n (%) | Leukopenia, ≥Grade 3 [1, 2]: 2 (13) n (%) | Lymphopenia, any grade [1, 2]: 12 (75) n (%) | Lymphopenia, ≥Grade 3 [1, 2]: 12 (75) n (%) | Mucositis, oral, any grade [1, 2]: 6 (38) n (%) | Mucositis, oral, ≥Grade 3 [1, 2]: 0 n (%) | Myalgia, any grade [1, 2]: 11 (69) n (%) | Myalgia, ≥Grade 3 [1, 2]: 1 n (%) | Nausea, any grade [1, 2]: 12 (75) n (%) | Nausea, ≥Grade 3 [1, 2]: 0 n (%) | Neuropathy, sensory, any grade [1, 2]: 7 (44) n (%) | Neuropathy, sensory, ≥Grade 3 [1, 2]: 1 (6) n (%) | Neutropenia, any grade [1, 2]: 4 (25) n (%) | Neutropenia, ≥Grade 3 [1, 2]: 2 (13) n (%) | Rash, skin toxicity, any grade [1, 2]: 13 (81) n (%) | Rash, skin toxicity, ≥Grade 3 [1, 2]: 0 n (%) | Thrombocytopenia, any grade [1, 2]: 13 (81) n (%) | Thrombocytopenia, ≥Grade 3 [1, 2]: 3 (19) n (%) | incidence rate of ≥grade 3 leukopenia ([1]; Group 2): 64% | incidence rate of ≥grade 3 neutropenia ([1]; Group 2): 79% | ALT and/or AST elevation, any grade [1, 3]: 6 (43) n (%) | ALT and/or AST elevation, ≥Grade 3 [1, 3]: 1 (7) n (%) | Alkaline phosphatase, elevated, any grade [1, 3]: 5 (36) n (%) | Alkaline phosphatase, elevated, ≥Grade 3 [1, 3]: 1 (7) n (%) | Alopecia, any grade [1, 3]: 11 (79) n (%) | Anemia, any grade [1, 3]: 14 (100) n (%) | Anemia, ≥Grade 3 [1, 3]: 1 (7) n (%) | Anorexia, any grade [1, 3]: 9 (64) n (%) | Anorexia, ≥Grade 3 [1, 3]: 0 n (%) | Anxiety, any grade [1, 3]: 5 (36) n (%) | Anxiety, ≥Grade 3 [1, 3]: 0 n (%) | Arthralgia, any grade [1, 3]: 7 (50) n (%) | Arthralgia, ≥Grade 3 [1, 3]: 0 n (%) | Constipation, any grade [1, 3]: 8 (57) n (%) | Constipation, ≥Grade 3 [1, 3]: 0 n (%) | Cough, any grade [1, 3]: 8 (57) n (%) | Cough, ≥Grade 3 [1, 3]: 0 n (%) | Diarrhea, any grade [1, 3]: 7 (50) n (%) | Diarrhea, ≥Grade 3 [1, 3]: 0 n (%) | Dyspepsia, any grade [1, 3]: 6 (43) n (%) | Dyspepsia, ≥Grade 3 [1, 3]: 0 n (%) | Fatigue, any grade [1, 3]: 11 (79) n (%) | Fatigue, ≥Grade 3 [1, 3]: 2 (14) n (%) | Hypercholesterolemia, any grade [1, 3]: 9 (64) n (%) | Hypercholesterolemia, ≥Grade 3 [1, 3]: 0 n (%) | Hyperglycemia, any grade [1, 3]: 14 (100) n (%) | Hyperglycemia, ≥Grade 3 [1, 3]: 0 n (%) | Hypertension, any grade [1, 3]: 6 (43) n (%) | Hypertension, ≥Grade 3 [1, 3]: 0 n (%) | Hypertriglyceridemia, any grade [1, 3]: 8 (57) n (%) | Hypertriglyceridemia, ≥Grade 3 [1, 3]: 1 (7) n (%) | Hypoalbuminemia, any grade [1, 3]: 13 (93) n (%) | Hypoalbuminemia, ≥Grade 3 [1, 3]: 0 n (%) | Hypocalcemia, any grade [1, 3]: 5 (36) n (%) | Hypocalcemia, ≥Grade 3 [1, 3]: 0 n (%) | Hypokalemia, any grade [1, 3]: 5 (36) n (%) | Hypokalemia, ≥Grade 3 [1, 3]: 1 (7) n (%) | Hypomagnesemia, any grade [1, 3]: 7 (50) n (%) | Hypomagnesemia, ≥Grade 3 [1, 3]: 0 n (%) | Hyponatremia, any grade [1, 3]: 6 (43) n (%) | Hyponatremia, ≥Grade 3 [1, 3]: 0 n (%) | Leukopenia, any grade [1, 3]: 14 (100) n (%) | Leukopenia, ≥Grade 3 [1, 3]: 9 (64) n (%) | Lymphopenia, any grade [1, 3]: 7 (50) n (%) | Lymphopenia, ≥Grade 3 [1, 3]: 7 (50) n (%) | Mucositis, oral, any grade [1, 3]: 5 (36) n (%) | Mucositis, oral, ≥Grade 3 [1, 3]: 2 (14) n (%) | Myalgia, any grade [1, 3]: 5 (36) n (%) | Myalgia, ≥Grade 3 [1, 3]: 0 n (%) | Nausea, any grade [1, 3]: 10 (71) n (%) | Nausea, ≥Grade 3 [1, 3]: 0 n (%) | Neuropathy, sensory, any grade [1, 3]: 5 (36) n (%) | Neuropathy, sensory, ≥Grade 3 [1, 3]: 0 n (%) | Neutropenia, any grade [1, 3]: 13 (93) n (%) | Neutropenia, ≥Grade 3 [1, 3]: 11 (79) n (%) | Pain, not otherwise specified, any grade [1, 3]: 5 (36) n (%) | Pain, not otherwise specified, ≥Grade 3 [1, 3]: 0 n (%) | Rash, skin toxicity, any grade [1, 3]: 8 (57) n (%) | Rash, skin toxicity, ≥Grade 3 [1, 3]: 0 n (%) | Thrombocytopenia, any grade [1, 3]: 13 (93) n (%) | Thrombocytopenia, ≥Grade 3 [1, 3]: 0 n (%) | febrile neutropenia ([1]; both groups): no episodes of febrile neutropenia | treatment-related deaths ([1]; both groups): no treatment-related deaths | best response: confirmed partial response (PR) (advanced solid tumors; [4]): four | best response: progression of disease (advanced solid tumors; [4]): three | confirmed objective response rate (advanced solid tumors; 25 patients with measurable disease, Groups 1 and 2 (1 CR, 4 PRs; 5/25)): 20% | patients with reductions in measurable disease of at least 20 % and/or at least six cycles (advanced solid tumors; of patients who completed at least one cycle (18/25)): 72% | patients with reductions in measurable disease of at least 20 % and/or at least six cycles (advanced solid tumors; of patients who received any study treatment (18/30)): 60% | duration of disease control (advanced solid tumors; one person, metastatic parotid carcinoma to bone, loss of PTEN expression, Group 2): approximately 20 months | alkaline phosphatase nadir (advanced solid tumors; same parotid carcinoma patient, baseline 236, normal range 45–129 U/L): 80 U/L | outcome in patients with loss of PTEN expression (advanced solid tumors; three patients, PTEN IHC score = 0): all derived clinical benefit from treatment; also recorded: experienced objective radiographic tumor reductions or clinical benefit
